Published values of several laboratories.
Target: G protein-coupled receptor kinase 4 (GRK4, Homo sapiens, UniProt P32298)

| Structure (SMILES) | test | setting | quantity | value |
| --- | --- | --- | --- | --- |
| N#CC1(c2ccccn2)CCN(Cc2cc(C(=O)O)c(=O)n3ccccc23)CC1 | cell-free assay, competition with immobilised ligand | 1 µM | remaining binding | 68% |
| Cc1nn(C)cc1-c1nc2c(N3CCN(Cc4ccc(Cl)cc4)CC3)c(Cl)cnc2[nH]1 | binding, competition with immobilised ligand | 1 µM | remaining binding | 41% |
| O=c1[nH]c2ccccc2n1C1CCN(Cc2ccc(-c3[nH]c4cc5ncnc5cc4nc3-c3ccccc3)cc2)CC1 | cell-free assay | 0.5 µM | remaining signal | 104% |
| Nc1ncc(-c2nc(N3CCOCC3)nc(N3CCOCC3)n2)c(C(F)F)n1 | binding, competition with immobilised ligand | 10 µM | remaining binding | 74% |
| Cn1cc(-c2cc(F)cc(N3CCn4c(cc5c4CCCC5)C3=O)c2CO)cc(Nc2ccc(N3CCN(C4COC4)CC3)cn2)c1=O | enzyme activity, inhibitor | 0.1 µM | inhibition | 12% |
| COc1ncccc1-c1cnn2ccc(N3CCN(C(=O)OC(C)C)CC3)nc12 | binding, competition with immobilised ligand | 1 µM | remaining binding | 70% |
| Cn1cc(-c2cccc(N3CCc4c(sc5c4CC(C)(C)C5)C3=O)c2CO)cc(Nc2ccncn2)c1=O | enzyme activity, inhibitor | 1 µM | inhibition | -4% |
| Cn1cncc1[C@@](O)(COc1ccc(C#N)cc1-c1ccc(OC(F)(F)F)cc1)c1ccc(C#N)cc1 | cell-free assay, competition with immobilised ligand | 1 µM | remaining binding | 56% |
| CC(C)(C)c1cc(C=C(C#N)C#N)cc(Br)c1O | enzyme activity, inhibitor | 0.5 µM | remaining activity | 101% |
